Calb FLC – affects C. albicans growth with fluconazole | growth inhibition, % (no concentration beside the values) | 300,000 tested, 0.57% active | C. albicans CaCi-2 (fluconazole-resistant clinical isolate) + fluconazole, Alamar Blue growth, 48 h;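 active means growth inhibition above about 58% in most replicates, limit read from the data, passing the limit was not always enough; inconclusive means exactly half the replicates above a set limit; inactive means most replicates below a set limit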;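 further: all wells also contain fluconazole at 8 µg/ml as a sub-toxic cotreatment; 0% = median of DMSO wells and 100% = median of geldanamycin control wells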
SKKanGAS inh – SKKanGAS growth inhibition. inhibition, % at 7.5 µM. 300,000 tested, 1.3% active. S. pyogenes SKKanGAS, kanamycin growth, BacTiter-Glo, 6 h;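 active means mean replicate score, as percent of positive control median, at least 50; inconclusive means mean below 50 but one replicate at or above 50; inactive means mean and every replicate below 50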;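 further: strain carries kanamycin resistance gene driven by streptokinase promoter and grows in 40 µg/ml kanamycin; loss of luminescence reflects streptokinase promoter inhibition or plain growth inhibition; 0% = median of DMSO wells and 100% = positive control at its reference dose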
ARFGAP1 inh – rat ARFGAP1 inhibition; Q62848; Arfgap1-stimulated ARF1 GTP hydrolysis, GDP FP detection; inhibition, % at 16.5 µM; 360,000 tested, 0.26% active; AID 651572;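 active means inhibition above a per-plate limit, mean inhibition of low control wells plus 3 SD, cut at about 25% in these data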;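 further: 0% = DMSO wells with enzyme and 100% = wells lacking Arfgap1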
Target sequence (Q62848 1-136 limits assumed): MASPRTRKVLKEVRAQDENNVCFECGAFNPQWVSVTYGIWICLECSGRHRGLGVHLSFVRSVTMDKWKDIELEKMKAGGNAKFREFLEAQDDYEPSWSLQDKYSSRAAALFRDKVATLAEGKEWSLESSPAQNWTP
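System: truncated rat Arfgap1 GAP domain / Medium: HEPES-based buffer, pH 7.5 / Also added: N-terminally truncated human ARF1-GTP substrate / Incubation: enzyme reaction 120 min at 25 °C after 20 min preincubation / Measured by: FP of antibody-bound GDP Alexa 633 tracer, ex 620/em 688 nm / Replicates: singlicate, each compound tested once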
sPLA2-III inh – Blocks human group III sPLA2 activity; inhibition, % at 12.2 µM; 370,000 tested, 0.56% active; QFRET BODIPY PC-A2 liposome hydrolysis, fluorescence; Q9NZ20;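 active means inhibition above mean plus 3 SD of compounds lying within the high and low control bounds, cut at about 19% in these data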;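 further: 0% = median of test compound wells and 100% = no enzyme DMSO wells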
ASAP1 inh – inhibitors of human ASAP1 ArfGAP activity; Q9ULH1; ASAP1-stimulated ARF1 GTP hydrolysis, GDP FP detection; inhibition, % at 16.5 µM; 360,000 tested, 0.19% active; in the data active means inhibition above about 25%;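 further: 0% = vehicle with enzyme and substrate and 100% = no enzyme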
Target sequence (Q9ULH1 325-724 limits assumed): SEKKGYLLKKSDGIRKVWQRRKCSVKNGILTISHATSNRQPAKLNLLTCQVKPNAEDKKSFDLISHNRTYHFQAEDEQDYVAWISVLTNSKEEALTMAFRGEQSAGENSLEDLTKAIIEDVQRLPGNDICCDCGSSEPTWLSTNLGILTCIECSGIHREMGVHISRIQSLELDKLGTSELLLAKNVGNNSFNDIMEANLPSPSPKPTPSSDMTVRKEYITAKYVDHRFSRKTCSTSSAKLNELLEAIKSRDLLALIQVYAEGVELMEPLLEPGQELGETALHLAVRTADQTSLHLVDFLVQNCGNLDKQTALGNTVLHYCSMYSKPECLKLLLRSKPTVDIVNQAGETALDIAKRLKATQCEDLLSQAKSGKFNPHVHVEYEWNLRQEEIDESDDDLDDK
ARFGAP1 confirm – rat ARFGAP1 inhibition, confirmed. shares compounds with ARFGAP1 inh. ARFGAP1-stimulated ARF1 GTP hydrolysis, GDP tracer FP. inhibition, % at 16.5 µM. 890 tested, 30% active. AID 651608;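 active means average inhibition over triplicates above the hit cutoff set in the earlier primary screen, cut at about 25% in these data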;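 further: 0% = Arfgap1 plus ARF1-GTP with DMSO and 100% = wells lacking Arfgap1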
* hit, by the source's call; u = inconclusive; x = no result given. Rows were chosen to be rich in hits. Some 2.3% of all compounds tested hit in one or more screens of this group.

SMILES	Calb FLC	SKKanGAS inh	ARFGAP1 inh	sPLA2-III inh	ASAP1 inh	ARFGAP1 confirm
O=C(N/N=C/c1ccc(Cl)cc1)C(=O)N1CCCCCC1	-18.3	x	24.9*	-11.9	2.7	-6.0
Cc1nn(-c2ccccc2)c(N)c1N=Nc1cccc(S(=O)(=O)N2CCOCC2)c1	-2.7	4.2	28.9*	6.3	5.0	6.0
Oc1ccc(CCc2c(F)cccc2F)c2cccnc12	x	x	x	16.4	x	x
O=C(NCc1ccco1)c1cccc(-c2cncc3nccn23)c1	x	x	1.0	5.8	-10.1	x
Cc1ccc2nc(SCC(=O)Nc3ccc(C)c(Cl)c3)nc(=O)n2c1	13.0	6.4	20.1	-2.0	0.2	x
O=C(Oc1cccnc1)c1ccccc1[N+](=O)[O-]	24.4	-16.8	25.4*	-2.1	-13.7	6.0
COc1ccc(-c2csc(NC(=O)CN3C(=O)NC4(CCCC4)C3=O)n2)cc1OC	-7.4	-3.1	26.8*	1.0	-7.1	4.2
O=C1OCC2=Nc3cccc4cccc(c34)N12	x	x	7.1	14.2	-0.6	x
CCOC(=O)N1CCN(C(=O)CSc2nc(=O)n3cc(C)ccc3n2)CC1	-1.5	-12.7	40.4*	2.1	19.6	38.3*
Cc1cccc(C)c1NC(=O)CN1C(=O)S/C(=C\c2cccn2-c2cccc(C(=O)O)c2)C1=O	-0.2	13.1	-4.0	0.8	11.6	x
O=C(CNC(=O)c1ccc(Br)o1)Nc1cccc(-c2cnc3ccccc3n2)c1	-17.9	12.6	25.1*	1.8	-6.4	4.2
O=C(Oc1ccc(/C=N/Nc2ccccc2)cc1)c1ccccc1	-24.7	11.6	-10.2	-4.9	0.7	x
Cc1c(C(=O)NN)nn(-c2ccc(Cl)cc2)c(=O)c1C#N	-3.9	x	24.6*	-6.5	6.7	-1.1
O=C(CC1c2cc(F)ccc2C=C(c2ccsc2)N1c1ccc(C#CCCO)cc1)c1ccco1 (stereo unspecified)	x	x	25.0*	2.4	10.4	-0.5
O=C(O)C1=C[C@@H](O)[C@@H](O)[C@H](O)C1	x	x	35.9*	1.7	2.4	-2.0
O=C1NC(c2ccccc2)=C(c2nc3ccccc3s2)C(c2ccc(F)cc2)N1 (stereo unspecified)	20.0	23.8	32.3*	-6.0	11.0	2.2
CCn1c(C)nc2cc(C(=O)NNC(=S)Nc3ccccc3Cl)ccc21	-4.0	8.9	14.8	0.6	9.9	x
COc1ccc(Cn2cc(CN3[C@@H](C)COc4cc(Br)ccc4S3(=O)=O)nn2)cc1	x	x	x	1.2	x	x
CCOC(=O)c1ccc(Nc2cc(C)nc(-c3ccccc3)n2)cc1	24.7	-0.2	27.0*	-18.8	19.2	15.4
COc1ccc(N(C)C(=O)c2sc(Cl)nc2C)cc1	48.1	-3.0	0.0	3.3	-15.3	x
O=C(COC(=O)c1ccc([N+](=O)[O-])cc1)NC12CC3CC(CC(C3)C1)C2	x	x	25.8*	-5.5	-7.6	-5.1
COc1ccccc1CNC(=O)CSc1ccc(C(=O)Nc2ccccc2OC)cc1[N+](=O)[O-]	33.5	10.2	-5.9	-2.1	-4.2	x
S=C(NCCc1ccccc1)N/N=C/c1c(Cl)cccc1Cl	2.5	-0.7	6.7	-1.1	-9.6	x
CC1CCc2sc3ncnc(N4CCOCC4)c3c2C1 (stereo unspecified)	4.7	-2.4	-11.8	-6.6	9.7	x
O=C(c1cc2ccccc2o1)N1CCN(Cc2nc3ccccc3s2)CC1	x	x	25.7*	10.4	10.6	-1.7
SMILES	Calb FLC	SKKanGAS inh	ARFGAP1 inh	sPLA2-III inh	ASAP1 inh	ARFGAP1 confirm
O=C1NN(c2ccc(F)c(Cl)c2)C(=O)/C1=C\c1cccc(OC(=O)c2cccs2)c1	-16.2	34.2	1.7	-14.9	-4.4	x
COCC(=O)Nc1ccc2c(c1)[C@H]1C[C@@H](CC(=O)NCC3CC3)O[C@H](CO)[C@H]1O2	x	x	-1.6	-4.3	-13.1	x
CN1CCN(c2nc(Nc3cccc(C(F)(F)F)c3)nc(N3CCOCC3)n2)CC1	40.6	-0.9	-0.9	-4.0	8.6	x
CC(=O)c1ccc([C@H](O)[C@H](C)C(=O)N(C)c2ccccc2)cc1	x	x	x	6.3	x	x
C[C@H]1[C@@H](NC(=O)C2CCCCC2)CC[C@@]23CCCN2C(=O)CCC[C@@H]13	x	x	x	2.2	x	x
C#CCNC(=O)C[C@@H]1C(=O)N(CCc2ccc(Cl)cc2)/C2=C/CCCCC[C@@]21C(=O)OCC	x	x	x	0.1	x	x
CCCCN1C(=O)N2CCc3ccccc3C2CS1(=O)=O (stereo unspecified)	x	x	x	-1.3	x	x
OCC1(Cc2cccc(F)c2)CCN(Cc2ccc3cccc(F)c3n2)CC1	38.1	2.5	24.8*	-14.6	2.6	2.0
O=C(CCc1c[nH]c2ccccc12)Nc1ccc(Nc2ccccc2)cc1	x	x	26.8*	-53.6	6.8	21.9
Fc1ccc(Nc2ccnc(Nc3ccc(F)cc3)n2)cc1	33.2	-2.5	24.7*	-16.1	6.9	24.0
CCN1CCN(c2ccc(S(=O)(=O)N3CCCCC3)cc2NC(=O)/C=C/c2ccc(OC)c(OC)c2)CC1	-5.1	4.4	30.2*	-12.2	19.2	44.9*
CCOC(=O)Cc1csc(NC(=O)CSc2ncnc3c2cnn3-c2ccccc2Cl)n1	1.8	4.5	35.1*	-19.0	-0.2	0.7
Cc1ccc(C)c(N(C(=O)Cn2nnc(-c3cccs3)n2)C(C(=O)NC2CCCC2)c2ccncc2)c1 (stereo unspecified)	-10.5	-0.8	31.3*	0.7	-9.1	-3.3
CCOc1ccc2oc(C(=O)OCC(=O)N3CC(C)OC(C)C3)c(C)c2c1 (stereo unspecified)	x	x	25.5*	14.4	18.0	33.2*
COc1ccc(-c2[nH]ncc2/C=N/NC(=O)c2cccc([N+](=O)[O-])c2)cc1OC	-1.3	6.0	25.5*	-6.5	21.9	52.1*
COc1ccc(Cl)c(-c2cc(C(=O)Nc3ccccc3)[nH]n2)c1	x	x	24.7*	-8.0	13.5	11.5
CCC(=O)N(C)C[C@@H]1[C@H](c2ccc(C3=CCCCC3)cc2)[C@H](CO)N1C(=O)CC	x	x	x	-1.0	x	x
CC(Nc1nc(N2CCNCC2)nc2ccccc12)c1ccccc1 (stereo unspecified)	-13.6	2.4	26.4*	-8.1	-10.1	8.3
CCOc1ccc(Cl)cc1-c1cc(C(=O)Nc2ccc(OC)cc2OC)[nH]n1	x	x	60.4*	-2.1	13.9	121.3*
O=C(N/N=C/c1ccccn1)c1cc(-c2ccc3ccccc3c2)n[nH]1	u	-20.6	29.4*	-2.8	14.4	100.5*
CC(C(=O)N1CCCCC1)N(C)CC(=O)Nc1ccc(F)c(F)c1F (stereo unspecified)	x	x	25.8*	3.3	-0.4	4.9
CCCCC(=O)N(C)c1c(CC)nc2c(OCc3cc(Cl)cc(Cl)c3)cccn12	x	x	8.1	8.6	1.6	x
S=C(c1ccccc1)N1CCN(c2ccccc2)CC1	x	x	0.5	2.8	-5.1	x
O=[N+]([O-])c1ccc(N/N=C2\CC3CC=CC23)cc1 (stereo unspecified)	-1.9	-7.0	28.1*	-4.7	7.4	3.1
CC#CCN(Cc1ccco1)C(=O)C1CCC(=O)N(CCc2cccc(F)c2)C1 (stereo unspecified)	x	x	28.1*	0.5	-2.5	-3.1

Source: PubChem BioAssay
